In the library only some 0.63% were active in any assay of this set; here they are far more common.
MT1-MMP act inh: blockers of MT1-MMP proenzyme processing, primary screen, HT1080 RFP-PRO-GFP cells, GFP/RFP fluorescence; Matrix metalloproteinase-14 (Homo sapiens), P50281; hit rate 0.061% among 360,000; GFP/RFP ratio change, % at 20 µM; GFP/RFP ratio fluorescence, overnight; percent of plate control window, DMSO zero;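 active means GFP/RFP ratio change of at least 30% with cell ATP level not reduced by more than half and red fluorescence within 50% of control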
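Test system: HT1080 cells expressing an RFP-PRO-GFP fluorescent reporter construct / Compound dosing: single-point 20 µM compound, 1% DMSO / Schedule: cells overnight before dosing, compound overnight, 37 °C, 5% CO2 / Evaluation: GFP/RFP fluorescence ratio / Control set: DMSO and RFP-L50D-GFP cell wells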
STK33 inh: inhibitors of purified STK33 kinase, primary screen, biochemical, ADP-Glo luminescence, homogeneous, cell-free; MBP phosphorylation; hit rate 0.073% among 320,000; inhibition, % at 10 µM; Serine/threonine-protein kinase 33 (Homo sapiens), Q9BYT3;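 active means inhibition at or above 25%, using the most active replicate where run in duplicate; inactive means inhibition below 25%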
GSK3A inh: blockers of GSK3A enzyme activity – biochemical, luminescence, cell-free homogeneous, HTS, primary screen; hit rate 0.1% among 320,000; GSK-3 alpha kinase, ADP-Glo luminescence, 60 min; inhibition, % at 10 µM; Glycogen synthase kinase-3 alpha (Homo sapiens), P49840;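 active means more than half of replicates show inhibition above 20%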;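 further: GST-tagged GSK-3 alpha with peptide substrate and 25 µM ATP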
Pemphigus Ab inh: inhibitors of pemphigus antibody binding to DSG3, primary screen, biochemical, bead-based, flow cytometry, scFv-GFP; DSG3-coupled beads, scFv-anti-DSG3-GFP binding; active compounds read low; hit rate 0.48% among 310,000; binding (percent of control), % at 10 µM; AID 588358, 2011; Desmoglein-3 (Homo sapiens), P32926;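 active means binding more than 3 SD below its plate's average and above zero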;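 further: hits lower antibody fragment binding to DSG3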
GSK3B inh: human GSK3beta kinase inhibitors, primary screen, biochemical, cell-free homogeneous, HTS; activity score (negative = inhibition), % at 10 µM; GST-GSK3beta kinase, ADP-Glo luminescence, 60 min; active compounds read low; hit rate 0.038% among 300,000; Glycogen synthase kinase-3 beta (Homo sapiens), P49841;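 active means more than half of replicate wells score below -50%, meaning over 50% inhibition versus plate controls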
Target sequence (P49841 whole entry, looked up): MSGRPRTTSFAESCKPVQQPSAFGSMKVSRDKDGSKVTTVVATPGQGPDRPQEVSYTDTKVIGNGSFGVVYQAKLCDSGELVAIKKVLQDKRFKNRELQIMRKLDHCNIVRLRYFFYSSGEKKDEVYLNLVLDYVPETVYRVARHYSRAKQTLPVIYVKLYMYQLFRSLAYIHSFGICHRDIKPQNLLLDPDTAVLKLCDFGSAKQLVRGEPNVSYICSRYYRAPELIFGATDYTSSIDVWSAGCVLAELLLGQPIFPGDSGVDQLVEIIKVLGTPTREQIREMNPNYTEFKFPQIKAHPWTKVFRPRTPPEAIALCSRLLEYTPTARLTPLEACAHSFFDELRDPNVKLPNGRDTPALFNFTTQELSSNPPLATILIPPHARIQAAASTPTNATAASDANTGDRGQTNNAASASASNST
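Test system: GST-fused GSK3beta enzyme, cell-free | Quantity: 1.6 ng GST-GSK3beta enzyme per well | Reagent: 25 µM ATP with peptide substrate | Schedule: 60 min enzyme reaction, room temperature | Signal: Luminescent ADP-Glo measurement of ADP formed | Read-out basis: Score relative to plate controls | Control set: DMSO and 20 µM GW8510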
Hits are given with their value.

Results for Cc1ccc(NP(=O)(c2ccc(N(C)C)cc2NC(=O)c2cccs2)N2CCOCC2)cc1 (stereo unspecified) ?
MT1-MMP act inh: inactive; STK33 inh: inactive; GSK3A inh: inactive; Pemphigus Ab inh: inactive; GSK3B inh: inactive

Results for CN1CCN(c2nc(-c3ccccc3O)nc3ccccc23)CC1 ?
MT1-MMP act inh: inactive; STK33 inh: 32; GSK3A inh: inactive; Pemphigus Ab inh: inactive; GSK3B inh: inactive

What do the screens show for `COc1ccc(NC(=O)C2(C)CCN2Cc2cccc(OC)c2F)cc1OC` (stereo unspecified)?
MT1-MMP act inh: inactive

How did Cc1ccc(Nc2nc(N)c([N+](=O)[O-])c(NCCO)n2)cc1C do in these assays?
MT1-MMP act inh: inactive; STK33 inh: inactive; GSK3A inh: inactive; Pemphigus Ab inh: inactive; GSK3B inh: inactive

How did CC(C)=CCC[C@H](C)C[C@@H]1CC2=C(C(=O)OC(C)(C)O2)[C@@H](c2ccc(F)cc2)O1 do in these assays?
MT1-MMP act inh: inactive

What do the screens show for `CCOC(=O)Cc1ccc(Nc2nc(NCCOC)nc3ccsc23)cc1`?
MT1-MMP act inh: inactive

How did Cn1nc(C(=O)Nc2ccc(S(=O)(=O)N3CCOCC3)cc2)c2ccccc2c1=O do in these assays?
MT1-MMP act inh: inactive; STK33 inh: inactive; GSK3A inh: inactive; Pemphigus Ab inh: 84; GSK3B inh: inactive

How did O=C1[C@H]2[C@@H]3CCN1CCC[C@@H]2C=C[C@@H]3c1ccc(Br)cc1 do in these assays?
MT1-MMP act inh: inactive

Results for COCCCNC(=O)c1c(N)n(/N=C/c2cccs2)c2nc3ccccc3nc12 ?
MT1-MMP act inh: inactive; STK33 inh: inactive; GSK3A inh: inactive; Pemphigus Ab inh: 79; GSK3B inh: inactive

Results for COc1ccc(NC(=O)NCc2ccc3c(c2)OCO3)cc1 ?
STK33 inh: inactive; GSK3A inh: inactive; Pemphigus Ab inh: 82; GSK3B inh: inactive

What do the screens show for `COc1cc(C2c3sc(=O)[nH]c3SC3C(=O)N(c4ccc(C)cc4)C(=O)C32)ccc1O` (stereo unspecified)?
MT1-MMP act inh: inactive; STK33 inh: 31.3; GSK3A inh: inactive; Pemphigus Ab inh: inactive; GSK3B inh: inactive

What do the screens show for `COc1ccc(C(=O)Nc2ccc3oc(-c4cccc(F)c4)nc3c2)cc1OC`?
MT1-MMP act inh: inactive; STK33 inh: inactive; GSK3A inh: inactive; Pemphigus Ab inh: 52; GSK3B inh: inactive

How did CCCCNC(=O)C1(C)CCN1C(=O)c1ccc(F)cc1Cl (stereo unspecified) do in these assays?
MT1-MMP act inh: inactive

What do the screens show for `C/C(=C\C(=O)c1ccc(Br)cc1)Nc1ccc(Cl)cc1`?
MT1-MMP act inh: inactive; STK33 inh: inactive; GSK3A inh: inactive; Pemphigus Ab inh: 78.3; GSK3B inh: inactive

Results for Fc1cccc(Nc2ncnc3[nH]ncc23)c1 ?
MT1-MMP act inh: inactive; STK33 inh: inactive; GSK3A inh: 53.1; Pemphigus Ab inh: inactive; GSK3B inh: inactive

How did Cc1cc2oc(=O)cc(-c3ccccc3)c2c(C)c1-c1ccc(F)c(Cl)c1 do in these assays?
MT1-MMP act inh: inactive; Pemphigus Ab inh: 74

How did COc1ccc(/C=N\NC(=O)c2ccc(Cn3cc(Br)c([N+](=O)[O-])n3)o2)c(OC)c1C do in these assays?
MT1-MMP act inh: inactive; STK33 inh: inactive; GSK3A inh: inactive; Pemphigus Ab inh: 65; GSK3B inh: inactive

What do the screens show for `CC1(C(=O)Nc2ccc3[nH]ncc3c2)CCN1C(=O)Cc1ccc(-c2ccccc2)cc1` (stereo unspecified)?
MT1-MMP act inh: inactive

What do the screens show for `COCCCNC(=O)c1c(N)n(/N=C/c2cccnc2)c2nc3ccccc3nc12`?
MT1-MMP act inh: inactive; STK33 inh: inactive; GSK3A inh: inactive; GSK3B inh: inactive

Results for N#C/C(=C/c1ccc(-c2cc([N+](=O)[O-])ccc2Cl)o1)C(N)=O ?
MT1-MMP act inh: inactive; STK33 inh: inactive; GSK3A inh: inactive; Pemphigus Ab inh: 75; GSK3B inh: inactive

Results for Cc1cccc(Cl)c1NC(=S)N1CCN(c2ccc([N+](=O)[O-])cn2)CC1 ?
MT1-MMP act inh: inactive; STK33 inh: inactive; GSK3A inh: inactive; Pemphigus Ab inh: inactive; GSK3B inh: inactive

Results for CCn1c(CC(=O)Nc2ccccc2Cl)nnc1SCC(=O)NC1CCCC1 ?
MT1-MMP act inh: inactive; STK33 inh: inactive; GSK3A inh: inactive; Pemphigus Ab inh: 85.7; GSK3B inh: inactive

Results for Cc1ccc(CNc2nc(N)c([N+](=O)[O-])c(NCCO)n2)cc1 ?
MT1-MMP act inh: inactive; STK33 inh: inactive; GSK3A inh: 51; GSK3B inh: inactive

What do the screens show for `O=C(Cn1nc(C(=O)O)c2ccccc2c1=O)Nc1ccc(Cl)c(S(=O)(=O)N2CCOCC2)c1`?
MT1-MMP act inh: inactive; STK33 inh: inactive; GSK3A inh: inactive; Pemphigus Ab inh: 69

What do the screens show for `CC1(C(=O)NC2CCc3ccccc32)CCN1CCc1ccccc1` (stereo unspecified)?
MT1-MMP act inh: inactive

Results for C/C(=C\C(=O)c1ccc(Cl)cc1)Nc1ccc(N2CCOCC2)cc1 ?
MT1-MMP act inh: inactive; STK33 inh: inactive; GSK3A inh: inactive; Pemphigus Ab inh: inactive; GSK3B inh: inactive

What do the screens show for `CCCc1cc(=O)oc2cc(OCC(=O)N(C)C)c(Cl)cc12`?
MT1-MMP act inh: inactive; STK33 inh: inactive; GSK3A inh: inactive; Pemphigus Ab inh: 2.6; GSK3B inh: inactive

What do the screens show for `CC(C)(C)c1nn(-c2ccccc2)c2[nH]c(=O)c(CNc3ccc4c(c3)OCCO4)cc12`?
MT1-MMP act inh: inactive; STK33 inh: inactive; GSK3A inh: inactive; Pemphigus Ab inh: inactive; GSK3B inh: inactive

What do the screens show for `CO[C@@H]1CN(C)C(=O)c2ccc(NS(=O)(=O)c3c(C)noc3C)cc2OC[C@@H](C)NC[C@@H]1C`?
MT1-MMP act inh: inactive

How did CN1CCN(c2nc(-c3ccccc3Cl)nc3ccccc23)CC1 do in these assays?
MT1-MMP act inh: inactive; STK33 inh: inactive; GSK3A inh: inactive; Pemphigus Ab inh: inactive; GSK3B inh: inactive

Results for CCOC(=O)CSc1nnc(-c2ccccc2NC(=O)c2ccccc2)o1 ?
MT1-MMP act inh: inactive; STK33 inh: inactive; GSK3A inh: inactive; Pemphigus Ab inh: 69; GSK3B inh: inactive

What do the screens show for `Cc1ccc(NC(=O)NNC(=O)C2CCN(Cc3ccc(F)cc3Cl)CC2)cc1`?
MT1-MMP act inh: inactive; STK33 inh: inactive; GSK3A inh: inactive; Pemphigus Ab inh: 50.1; GSK3B inh: inactive

Assay outcomes: PubChem BioAssay, several laboratories
